Assay results: ChEMBL document CHEMBL5042476, “Structure-Based Design and Development of Chemical Probes Targeting Putative MOR-CCR5 Heterodimers to Inhibit Opioid Exacerbated HIV-1 Infectivity” (J Med Chem, 2021)
Activity calls are given as the source filed them. The calls are words filed in the database; no cut-off is given here.

Legend:
[1] = Cytotoxicity against human GHOST CCR5 cells assessed as reduction in cell viability measured after 6 days by XTT assay; format: toxicity, cell-based; settings: time 6 day, read-out: TC50
Outline: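 GHOST CCR5 cells treated in triplicate at the same 6 concentrations without virus, 6 days at 37 °C. XTT/PMS added for 4 h at 37 °C and absorbance read at 450 nm (650 nm reference).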

Mu-type opioid receptor [2] = target: T1, Mu-type opioid receptor (Mus musculus, UniProt P42866); assay: Displacement of [3H]-naloxone from mouse MOR expressed in CHO cells incubated for 1.5 hrs by competitive radioligand binding assay; format: cell-based
Outline: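 Mouse MOR CHO membranes (30 μg) with [3H]naloxone and test compound in TME buffer (50 mM Tris, 3 mM MgCl2, 0.2 mM EGTA, pH 7.4), 1.5 h at 30 °C, then filtered. IC50 converted to Ki by Cheng–Prusoff.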

Mu-type opioid receptor [3] = target: T1, Mu-type opioid receptor; assay: Antagonist activity at mouse MOR expressed in CHO cells assessed as inhibition of DAMGO-induced calcium mobilization preincubated for 60 mins measured after 15 mins by calcium mobilization assay; format: functional, cell-based
Outline: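 mMOR-CHO cells transfected with Gα for 4 h, plated and cultured 24 h. Triplicates; IC50 by nonlinear regression.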

[4] = target: T2, C-C chemokine receptor type 5 (Homo sapiens, UniProt P51681); assay: Antagonist activity at CCR5 (unknown origin) expressed in HOS cells co-expressing Gqi-5 assessed as inhibition CCL5-stimulated Ca2+ mobilization by calcium mobilization assay; format: functional, cell-based
Outline: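 HOS-CCR5 cells transfected with Gqi5, used 48 h post-transfection and loaded with Fluo4-AM for 45 min. Compound preincubated 15 min, then CCL5 (20 μL of 200 nM) added after 16 s of reading.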
Target sequence in this assay (P51681 whole entry): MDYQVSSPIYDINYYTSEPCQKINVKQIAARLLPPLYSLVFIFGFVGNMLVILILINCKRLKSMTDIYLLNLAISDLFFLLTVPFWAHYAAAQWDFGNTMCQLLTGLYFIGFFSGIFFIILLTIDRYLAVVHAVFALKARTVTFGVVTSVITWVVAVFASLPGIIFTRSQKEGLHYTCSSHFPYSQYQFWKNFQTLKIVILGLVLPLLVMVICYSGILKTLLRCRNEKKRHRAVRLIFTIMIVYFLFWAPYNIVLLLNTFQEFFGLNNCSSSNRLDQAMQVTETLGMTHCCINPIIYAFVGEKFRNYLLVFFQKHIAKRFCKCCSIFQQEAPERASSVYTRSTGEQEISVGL

[5] = target: Mu-type opioid receptor (Mus musculus) (UniProt P42866); assay: Agonist activity at mouse MOR expressed in CHO cell membranes assessed as stimulation of [35S]-GTPgammaS binding measured after 1 hr by scintillation counting analysis relative to DAMGO; format: functional; settings: Cell membrane
[6] = target: T2, C-C chemokine receptor type 5; assay: (§1) Inhibition of CCR5-mediated Luc-expressing HIV1 BaL Env-pseudotype virus infection in PHA-stimulated CCR5 expressing leukocytes containing human PBMC assessed as inhibition of viral entry by measuring luminescence at 100 nM pretreated for 1 hr before infection measured after 2 days of infection; format: cell-based
Outline: (§2)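 Compound 100 nM added 1 h before infection with BaL Env-pseudotyped luciferase virus (50 pg p24/10^6 cells) in 24-well plates. Lysate luciferase measured; RLU normalized to infected untreated cells.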
Target sequence in this assay (P51681 whole entry, looked up): as the sequence (P51681 whole entry) above

[7] = target: T2, C-C chemokine receptor type 5; assay: as §1, with “entry in presence of 10 nM morphine” for “entry”; format: cell-based; settings: filed as antagonist; outline: as §2
Target sequence in this assay (P51681 whole entry, looked up): as the sequence (P51681 whole entry) above

Mu-type opioid receptor [8] = target: T1, Mu-type opioid receptor; assay: Agonist activity at mouse MOR expressed in CHO cells coexpressing Gqi5 assessed as inhibition of DAMGO-induced calcium mobilization preincubated for 60 mins measured after 15 mins by calcium mobilization assay; format: functional, cell-based
Outline: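 CHO cells stably expressing mouse MOR, transfected with Gαq15 for 4 h, plated 10,000 cells/well and cultured 24 h. […] Calcium fluorescence read ex494/em516. Triplicate per concentration; IC50 by nonlinear regression.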

[9] = target: T2, C-C chemokine receptor type 5; assay: as §1, with “entry in presence of 10 nM […]” for “entry”; format: cell-based; settings: filed as antagonist; outline: as §2
Target sequence in this assay (P51681 whole entry, looked up): as the sequence (P51681 whole entry) above

[10] = target: T2, C-C chemokine receptor type 5; assay: Inhibition of CCR5-mediated Luc-expressing HIV1 BaL Env-pseudotype virus infection in CCR5 expressing leukocytes containing human PBMC assessed as inhibition of viral entry by measuring luminescence pretreated for 1 hr before infection measured after 2 days of infection; format: cell-based; settings: filed as antagonist
Outline: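 […] donor PBMCs, 2×10^5/well, in RPMI with 20 U/mL IL-2. Compound added 1 h before infection with BaL Env-pseudotyped luciferase virus (1.5 ng p24/well) and kept in culture. Luminescence read after 2 days.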
Target sequence in this assay (P51681 whole entry, looked up): as the sequence (P51681 whole entry) above

[11] = Therapeutic index, ratio of TC50 for human GHOST CCR5 cells to EC50 for inhibition of CCR5-mediated HIV-1 Bal entry in human GHOST CCR5 cells; format: toxicity, cell-based; settings: read-out: TI
Outline: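 GHOST-CCR5 cells plated at 1×10^4/well, cultured 24 h, then compounds at 6 concentrations (0.001–100 μM) in triplicate. Efficacy plates got HIV-1 BaL at a predetermined titer; 6 days at 37 °C. Supernatant RT activity measured by tritiated TTP incorporation on poly rA/oligo dT gives EC50. […] TI = TC50/EC50.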

[12] = target: T2, C-C chemokine receptor type 5; assay: Agonist activity at CCR5 (unknown origin) expressed in HOS cells co-expressing Gqi-5 assessed as stimulation of Ca2+ mobilization by calcium mobilization assay; format: functional, cell-based
Outline: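 HOS-CCR5 cells transiently transfected with Gqi5, used 48 h later. Fluo4-AM loaded 45 min, compounds added, plate read 120 s at ex494/em516. Agonist arm: compound response recorded against CCL5 under the same conditions.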
Target sequence in this assay (P51681 whole entry, looked up): as the sequence (P51681 whole entry) above

[13] = target: C-C chemokine receptor type 5 (Macaca mulatta, UniProt P61813); assay: Displacement of […] from recombinant rhesus macaque CCR5 expressed in Chem-1 cells by competitive radioligand binding assay; format: cell-based
Outline: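 Rhesus CCR5 Chem-1 membranes (3 μg) in HEPES buffer pH 7.4 with 0.2% BSA, 0.10 nM [125I]MIP-1α and six concentrations from 0.1 nM to 10 μM, 90 min at 25 °C. Nonspecific binding with 0.1 μM MIP-1β; filters counted. Ki by Cheng–Prusoff (KD 0.31 nM, historical value).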

T1 sequence (P42866 whole entry): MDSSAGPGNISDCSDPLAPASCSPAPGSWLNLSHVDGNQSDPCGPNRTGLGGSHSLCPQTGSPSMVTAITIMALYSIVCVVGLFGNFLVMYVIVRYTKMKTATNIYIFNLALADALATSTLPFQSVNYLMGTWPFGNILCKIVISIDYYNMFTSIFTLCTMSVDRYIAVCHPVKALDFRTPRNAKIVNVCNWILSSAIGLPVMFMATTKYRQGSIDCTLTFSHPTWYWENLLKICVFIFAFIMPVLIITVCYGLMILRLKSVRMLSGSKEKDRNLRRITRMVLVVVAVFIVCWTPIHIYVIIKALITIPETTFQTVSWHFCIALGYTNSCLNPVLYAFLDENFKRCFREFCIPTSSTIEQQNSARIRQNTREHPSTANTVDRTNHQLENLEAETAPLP
Chain of Mu-type opioid receptor (Mus musculus) (P42866 whole entry): as above

| SMILES | CC50 at 144 h [1] | Ki (Mu-type opioid receptor [2]) | IC50 (Mu-type opioid receptor [3]) | IC50 [4] | Emax [5] | Activity [12] | other results |
| --- | --- | --- | --- | --- | --- | --- | --- |
| Cc1nnc(C(C)C)n1[C@@H]1C[C@H]2CC[C@@H](C1)N2CC[C@H](NC(=O)C1CCC(F)(F)CC1)c1ccccc1 | > 500 nM | – | – | – | – | – | – |
| CC(C)c1nnc(CCNC(=O)COCC(=O)NCCCCCCCCCNC(=O)COCC(=O)N[C@@H]2CC[C@@]3(O)[C@H]4Cc5ccc(O)c6c5[C@@]3(CCN4CC3CC3)[C@H]2O6)n1C1C[C@H]2CC[C@@H](C1)N2CC[C@H](NC(=O)C1CCC(F)(F)CC1)c1ccccc1 (some centres not stated) | – | 11.2 nM | 74.4 nM | 965 nM | 4.27% | – | – |
| CC(C)c1nnc(CCNC(=O)COCC(=O)NCCCCCCCNC(=O)COCC(=O)N[C@@H]2CC[C@@]3(O)[C@H]4Cc5ccc(O)c6c5[C@@]3(CCN4CC3CC3)[C@H]2O6)n1C1C[C@H]2CC[C@@H](C1)N2CC[C@H](NC(=O)C1CCC(F)(F)CC1)c1ccccc1 (some centres not stated) | > 100000 nM | 6.05 nM | 50 nM | 57.5 nM | – | inactive | inhibition [6]: 22%; inhibition [7]: 55%; EC50 (Mu-type opioid receptor [8]): 36.3 nM; inhibition [9]: 69%; inhibition [10]: Dose-Dependent Effect; selectivity ratio [11]: > 1080 |
| CC(C)c1nnc(CCNC(=O)COCC(=O)NCCCCCNC(=O)COCC(=O)N[C@@H]2CC[C@@]3(O)[C@H]4Cc5ccc(O)c6c5[C@@]3(CCN4CC3CC3)[C@H]2O6)n1C1C[C@H]2CC[C@@H](C1)N2CC[C@H](NC(=O)C1CCC(F)(F)CC1)c1ccccc1 (some centres not stated) | – | 4.23 nM | 1100 nM | 1260 nM | 19.4% | – | – |
| CNC(=O)COCC(=O)NCCCCCCCNC(=O)COCC(=O)NCCc1nnc(C(C)C)n1[C@@H]1C[C@H]2CC[C@@H](C1)N2CC[C@H](NC(=O)C1CCC(F)(F)CC1)c1ccccc1 | – | – | – | – | – | inactive | Ki [13]: 41 nM |
| Cc1nnc(C(C)C)n1C1C[C@H]2CC[C@@H](C1)N2CC[C@H](NC(=O)C1CCC(F)(F)CC1)c1ccc(NC(=O)COCC(=O)NCCCCCCCNC(=O)COCC(=O)N[C@@H]2CC[C@@]3(O)[C@H]4Cc5ccc(O)c6c5[C@@]3(CCN4CC3CC3)[C@H]2O6)cc1 (some centres not stated) | > 100000 nM | 51.8 nM | 40 nM | 126 nM | 11.7% | – | – |
